# Measured values: PMC12164861 (Drug Design, Development and Therapy, 2025)
# Key:
# albumin = details: cited from earlier work
# [1] = cited from earlier work
# [2] = Teicoplanin steady-state plasma trough concentration; type: in vivo, human; details: for teicoplanin Cmin: median (interquartile range)
# How it was run: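 Retrospective cohort of adult ICU patients (Jan 2018–Dec 2023) under therapeutic drug monitoring of the test compound. Venous blood was drawn just before the next dose after at least 6 doses (steady state). Total plasma concentration was measured by HPLC, linear range 3.125–100.0 µg/mL. Target was Cmin ≥ 15.0 μg/mL. Non-normal data are given as median (interquartile range), counts as rate (%).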
Molecule,albumin binding (albumin),"probability of target attainment (PTA) ([1]; model-based simulations, higher-dose regimens (12 mg/kg), MIC up to 0.5 mg/L, elderly critically ill patients with pneumonia)","probability of target attainment (PTA) of target Cmin ([1]; simulations, standard dosage regimen, critically ill patients with severe renal dysfunction (eGFR ≤30 mL/min/1.73 m²))",percentage of teicoplanin Cmin >30.0 μg/mL ([2]; all values (64/404)),teicoplanin Cmin ([2]; patients who did not use caspofungin),teicoplanin Cmin ([2]; patients who did not use voriconazole),teicoplanin Cmin ([2]; patients who used caspofungin),teicoplanin Cmin ([2]; patients who used voriconazole),percentage of teicoplanin Cmin >30.0 μg/mL ([2]; patients with fungal co-infection),percentage of teicoplanin Cmin >30.0 μg/mL ([2]; patients without fungal infection),percentage of teicoplanin Cmin reaching the target (≥15.0 μg/mL) ([2]; year 2018 (12/50)),percentage of teicoplanin Cmin reaching the target (≥15.0 μg/mL) ([2]; year 2019 (11/18)),percentage of teicoplanin Cmin reaching the target (≥15.0 μg/mL) ([2]; year 2020 (26/40)),percentage of teicoplanin Cmin reaching the target (≥15.0 μg/mL) ([2]; year 2021 (34/49)),percentage of teicoplanin Cmin reaching the target (≥15.0 μg/mL) ([2]; year 2022 (66/88)),percentage of teicoplanin Cmin reaching the target (≥15.0 μg/mL) ([2]; year 2023 (123/159))
CC[C@H](C)C[C@H](C)CCCCCCCCC(=O)N[C@H]1C[C@@H](O)[C@@H](NCCN)NC(=O)[C@@H]2[C@@H](O)CCN2C(=O)[C@H]([C@H](O)CCN)NC(=O)[C@H]([C@H](O)[C@@H](O)c2ccc(O)cc2)NC(=O)[C@@H]2C[C@@H](O)CN2C(=O)[C@H]([C@@H](C)O)NC1=O [Caspofungin],≈ 97%,–,–,–,–,–,–,–,–,–,–,–,–,–,–,–
C[C@@H](c1ncncc1F)[C@](O)(Cn1cncn1)c1ccc(F)cc1F [voriconazole],58%,–,–,–,–,–,–,–,–,–,–,–,–,–,–,–
Teicoplanin,–,at least 85%,52.8%,15.8%,"19.67 (12.38, 25.45) μg/mL","19.74 (13.22, 26.18) μg/mL","20.12 (14.67, 26.68) μg/mL","18.48 (10.84, 24.24) μg/mL",20.3%,12.0%,24.0%,61.1%,65.0%,69.4%,75.0%,77.4%
